Data as given in ChEMBL document CHEMBL1667862, “Chisopanins A-K, 11 new protolimonoids from Chisocheton paniculatus and their anti-inflammatory activities” (Bioorg Med Chem, 2011).

Key:
RAW264.7 [1] = assay: Antiinflammatory activity in mouse RAW264.7 cells assessed as inhibition of LPS-induced nitric oxide production treated 2 hrs before LPS challenge measured after 18 hrs by griess reaction; assay type: functional, cell-based
In short: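 RAW 264.7 cells seeded at 1 × 10^5 per well in 24-well plates in RPMI 1640 with 10% heat-inactivated FBS, grown 24 h. Pretreated 2 h with compounds (40, 20, 10, 5, 2.5 µM; DMSO ≤0.1% final), then stimulated with LPS 2 µg/mL for 18 h. Nitrite measured. Mean ± SD.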

RAW264.7 [2] = assay: Antiinflammatory activity in mouse RAW264.7 cells assessed as inhibition of LPS-induced TNFalpha production treated 2 hrs before LPS challenge measured after 24 hrs by ELISA; assay type: functional, cell-based; conditions: in the assay text read “measured after 18 hrs” for “measured after 24 hrs”
In short: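 RAW 264.7 cells (RPMI 1640, 10% heat-inactivated FBS, 37 °C, 5% CO2) seeded in 24-well plates, grown 24 h, then exposed to compounds (100, 50, 25, 12.5, 6.25 µM) and LPS as for the nitrite assay. TNF-α in medium measured by mouse ELISA kit. Data as mean ± SD.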

| Structure (SMILES) | IC50 (RAW264.7 [1]) [µM] | IC50 (RAW264.7 [2]) [µM] |
| --- | --- | --- |
| CO[C@@H]1O[C@@H]([C@H](O)C(C)(C)OC)C[C@H]1[C@H]1CC=C2[C@]3(C)[C@H](O)C[C@H]4C(C)(C)[C@H](OC(C)=O)CC[C@]4(C)[C@H]3CC[C@]21C [CHISOPANIN E] | 6.2 | > 100 |
| C=C(C)[C@@H](O)[C@H]1C[C@@H]([C@H]2CC=C3[C@]4(C)[C@H](O)C[C@H]5C(C)(C)[C@H](OC(C)=O)CC[C@]5(C)[C@H]4CC[C@]32C)[C@H](OCC)O1 [CHISOPANIN D] | > 50 | > 100 |
| CC(=O)O[C@@H]1CC[C@]2(C)[C@H]3CC[C@]4(C)C(=CC[C@@H]4[C@H]4COC(C)(C)[C@@H](O)[C@H](O)C4)[C@]3(C)[C@H](OC(C)=O)C[C@H]2C1(C)C [CHISIAMOL C] | 8.7 | > 100 |
| CC(=O)O[C@@H]1CC[C@]2(C)[C@H]3CC[C@]4(C)C(=CC[C@@H]4[C@H]4CO[C@H](C(C)(C)O)[C@H](O)C4)[C@]3(C)[C@H](O)C[C@H]2C1(C)C | > 50 | 73.5 |
| CO[C@@H]1O[C@@H]([C@H](O)C(C)(C)O)C[C@H]1[C@H]1CC[C@]2(C)C3=CC[C@H]4C(C)(C)C(=O)CC[C@]4(C)[C@H]3CC[C@@]12C | 29.4 | 54.6 |
| CO[C@@H]1O[C@@H]([C@H](O)C(C)(C)O)C[C@H]1[C@H]1CC=C2[C@]3(C)[C@H](O)C[C@H]4C(C)(C)[C@H](OC(C)=O)CC[C@]4(C)[C@H]3CC[C@]21C [CHISIAMOL D] | 6.5 | > 100 |
| CC(=O)O[C@@H]1CC[C@]2(C)[C@H]3CC[C@]4(C)C(=CC[C@@H]4[C@H]4CO[C@](O)(C(C)(C)O)[C@H](O)C4)[C@]3(C)[C@H](O)C[C@H]2C1(C)C [CHISOPANIN B] | 7.9 | 30.7 |
| C=C(C)[C@@H](O)[C@H]1C[C@@H]([C@H]2CC=C3[C@]4(C)[C@H](O)C[C@H]5C(C)(C)[C@H](OC(C)=O)CC[C@]5(C)[C@H]4CC[C@]32C)[C@H](OC)O1 [CHISOPANIN C] | 40 | > 100 |
| CC(=O)O[C@@H]1CC[C@]2(C)[C@H]3CC[C@]4(C)C(=CC[C@@H]4[C@H]4COC(C)(C)[C@@H](O)[C@H](O)C4)[C@]3(C)[C@H](O)C[C@H]2C1(C)C [CHISIAMOL B] | 16.5 | > 100 |
| CC(=O)O[C@@H]1CC[C@]2(C)[C@H]3CC[C@]4(C)C(=CC[C@@H]4[C@H]4CO[C@](O)(C(C)(C)O)[C@H](O)C4)[C@]3(C)[C@H](OC(C)=O)C[C@H]2C1(C)C [CHISOPANIN A] | 5.4 | 26.9 |
| CO[C@H]1O[C@@H]([C@H](O)C(C)(C)O)C[C@H]1[C@H]1CC=C2[C@]3(C)[C@H](O)C[C@H]4C(C)(C)[C@H](OC(C)=O)CC[C@]4(C)[C@H]3CC[C@]21C [CHISIAMOL E] | 8.9 | > 100 |

The remaining lines, values ahead:

| IC50 (RAW264.7 [1]) [µM] | IC50 (RAW264.7 [2]) [µM] | Structure (SMILES) |
| --- | --- | --- |
| 33.4 | 47.4 | CC(=O)O[C@@H]1CC[C@]2(C)[C@H]3CC[C@]4(C)C(=CC[C@H]4C4=CC(C(O)C(C)(C)O)OC4=O)[C@]3(C)[C@H](O)C[C@H]2C1(C)C (stereo partly specified) [CHISOPANIN K] |
| – | 19.1 | O=c1c(-c2ccc(O)cc2)coc2cc(O)cc(O)c12 [GENISTEIN] |
| 12.3 | > 100 | CCOC(C)(C)[C@@H](O)[C@H]1C[C@@H]([C@H]2CC=C3[C@]4(C)[C@H](O)C[C@H]5C(C)(C)[C@H](OC(C)=O)CC[C@]5(C)[C@H]4CC[C@]32C)[C@@H](OC)O1 [CHISOPANIN J] |
| 5.3 | > 100 | CCOC(C)(C)[C@@H](O)[C@H]1C[C@@H]([C@H]2CC=C3[C@]4(C)[C@H](O)C[C@H]5C(C)(C)[C@H](OC(C)=O)CC[C@]5(C)[C@H]4CC[C@]32C)[C@H](OC)O1 [CHISOPANIN I] |
| 6.9 | > 100 | CO[C@H]1O[C@@H]([C@H](O)C(C)(C)OC)C[C@H]1[C@H]1CC=C2[C@]3(C)[C@H](O)C[C@H]4C(C)(C)[C@H](OC(C)=O)CC[C@]4(C)[C@H]3CC[C@]21C [CHISOPANIN F] |
| 5.4 | > 100 | CCO[C@@H]1O[C@@H]([C@H](O)C(C)(C)O)C[C@H]1[C@H]1CC=C2[C@]3(C)[C@H](O)C[C@H]4C(C)(C)[C@H](OC(C)=O)CC[C@]4(C)[C@H]3CC[C@]21C [CHISOPANIN G] |
| 0.86 | – | C[C@@H]1C[C@H]2[C@@H]3CCC4=CC(=O)C=C[C@]4(C)[C@@]3(F)[C@@H](O)C[C@]2(C)[C@@]1(O)C(=O)CO [DEXAMETHASONE] |
| > 50 | > 100 | CCO[C@H]1O[C@@H]([C@H](O)C(C)(C)O)C[C@H]1[C@H]1CC=C2[C@]3(C)[C@H](O)C[C@H]4C(C)(C)[C@H](OC(C)=O)CC[C@]4(C)[C@H]3CC[C@]21C [CHISOPANIN H] |
